1 molecule from ChEMBL document CHEMBL5584325, “Discovery of novel coumarin triazolyl and phenoxyphenyl triazolyl derivatives targeting amyloid beta aggregation-mediated oxidative stress and neuroinflammation for enhanced neuroprotection” (RSC Med Chem, 2024) can be followed below.

In series [1] the test system is BV-2. Description: Neuroprotective activity in amyloid beta (1 to 42)-induced oxidative stress in mouse BV-2 cells assessed as intracellular ROS level at 10 uM measured after 24 hrs by DCFH-DA staining based fluorescence assay (reference value: 150.91 +/- 0.49%). It counts as functional.
Another series has as its system SH-SY5Y. The series is described as follows: Neuroprotective activity against human SH-SY5Y cells co-cultured with 10 uM compound pretreated BV-2 cells exposed to amyloid beta (1 to 42) assessed as cell viability measured after 24 hrs by MTT assay (reference value: 80.62 +/- 0.86%). It counts as functional. As to conditions: read-out: Activity. (In general: Tetrazolium dyes change colour on reduction, which living cells bring about.)

In series [2] the test system is BV-2. Description: Cytotoxicity against mouse BV-2 cells assessed as reduction in cell viability at 10 uM measured after 24 hrs by MTT assay. It counts as toxicity, cell-based. As to conditions: bv-2, 24 h. A digest of the protocol: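 BV-2 microglia grown in DMEM with 10% FBS, HEPES and Glutamax at 37 °C, 5% CO2, seeded overnight at 1 × 10^4 cells/well. Compound alone at 0–200 μM (range extended lower where needed) for 24 h. MTT 2 h at 37 °C, formazan dissolved in DMSO, A570 read. Used to pick non-toxic concentrations.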

The target of series [3] is T1, Amyloid-beta precursor protein (Homo sapiens, UniProt P05067). The series is described as follows: Inhibition of amyloid beta (1 to 42) aggregation in mouse BV-2 cells exposed to amyloid-beta (1 to 42) (unknown origin) at 10 uM measured after 24 to 48 hrs by thioflavin T staining based fluorescence assay. It counts as cell-based. The note with it: time 24-48 hrs.
T1 sequence (P05067 whole entry): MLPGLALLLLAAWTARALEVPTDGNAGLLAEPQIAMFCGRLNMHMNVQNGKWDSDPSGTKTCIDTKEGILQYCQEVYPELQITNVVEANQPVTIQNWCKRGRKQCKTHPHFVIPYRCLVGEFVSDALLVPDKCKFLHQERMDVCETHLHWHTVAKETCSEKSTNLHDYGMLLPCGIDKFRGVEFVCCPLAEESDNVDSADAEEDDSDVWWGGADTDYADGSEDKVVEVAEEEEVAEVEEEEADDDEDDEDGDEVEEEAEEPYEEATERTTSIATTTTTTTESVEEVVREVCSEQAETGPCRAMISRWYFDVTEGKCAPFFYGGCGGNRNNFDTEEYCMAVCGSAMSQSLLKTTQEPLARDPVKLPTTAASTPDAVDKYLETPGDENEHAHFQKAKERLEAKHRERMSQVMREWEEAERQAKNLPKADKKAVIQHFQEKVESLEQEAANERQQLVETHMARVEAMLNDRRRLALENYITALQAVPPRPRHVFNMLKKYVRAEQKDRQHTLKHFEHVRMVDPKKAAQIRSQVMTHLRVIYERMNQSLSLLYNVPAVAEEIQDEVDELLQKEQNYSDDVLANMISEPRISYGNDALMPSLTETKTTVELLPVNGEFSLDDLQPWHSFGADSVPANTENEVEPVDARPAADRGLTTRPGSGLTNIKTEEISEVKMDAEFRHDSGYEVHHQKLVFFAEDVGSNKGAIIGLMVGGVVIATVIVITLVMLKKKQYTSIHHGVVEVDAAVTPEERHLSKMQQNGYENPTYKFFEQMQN
Series [4] is described as follows: Induction of ROS generation in mouse BV-2 cells at 10 uM measured after 24 hrs by DCFH-DA staining based fluorescence assay. It counts as toxicity, cell-based. As to conditions: bv-2, 24 h. A digest of the protocol: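 BV-2 cells seeded overnight at 1 × 10^4/well, compound alone (no Aβ). Cells loaded with 20 μM (final) DCFH-DA for 30 min at 37 °C, washed, then given conditioned medium for 24 h. Fluorescence read at ex […] nm. Expressed as % of control; n = 3 in triplicate, one-way ANOVA with LSD.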

For series [5], the target named is T1, Amyloid-beta precursor protein. The series is described as follows: Inhibition of amyloid beta (1 to 42) (unknown origin) aggregation incubated for 48 hrs by ThioflavinT staining based fluorescence assay.
Series [6] is described as follows: Octanol/water partition coefficient, log P of the compound incubated for 2 hrs under shaking condition by HPLC analysis. It counts as physicochemical. A digest of the protocol:
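Shake-flask log P: 10 mM stock (DMSO, or octanol for highly lipophilic compounds) partitioned between mutually saturated octanol and water at three phase ratios. Shaken 2 h at 25 ± 1 °C, phases separated, each phase quantified by C18 HPLC-UV. Mobile phase 0.1% formic acid:methanol 40:60; log P averaged over the three ratios.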

In series [7] the test system is BV-2. The series is described as follows: Neuroprotective activity in amyloid beta (1 to 42)-induced inflammation in mouse BV-2 cells assessed as change in IL-6 mRNA expression at 10 uM measured after 24 hrs by SYBR green staining based qRT-PCR analysis. It counts as functional, cell-based. For orientation: In qPCR the cycle at which signal appears reflects the starting amount.

The test system of series [8] is BV-2. Description: Neuroprotective activity in amyloid beta (1 to 42)-induced inflammation in mouse BV-2 cells assessed as IL-1beta mRNA expression at 10 uM measured after 24 hrs by SYBR green staining based qRT-PCR analysis (reference value: 1.53 +/- 0.13%). It counts as functional.
Series [9] has as its system BV-2. The series is described as follows: Neuroprotective activity in amyloid beta (1 to 42)-induced inflammation in mouse BV-2 cells assessed as TNFalpha mRNA expression at 10 uM measured after 24 hrs by SYBR green staining based qRT-PCR analysis (reference value: 1.73 +/- 0.22%). It counts as functional.
Series [10] has as its target T1, Amyloid-beta precursor protein. Description: Inhibition of amyloid beta (1 to 42) (unknown origin) aggregation at 100 uM incubated for 48 hrs by ThioflavinT staining based fluorescence assay relative to control. A digest of the protocol:
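Compound in DMSO (1 μl of a 1 mM solution) mixed with 9 μl of 25 μM Aβ1–42 in Tris pH 7.4. Incubated 48 h at 37 °C without agitation, then 200 μl of 5 μM ThT added. Fluorescence read at ex 446/em 500 nm; % inhibition vs DMSO control, solvent blank subtracted.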

Series [11] has as its system BV-2. The series is described as follows: Neuroprotective activity in amyloid beta (1 to 42)-induced cytotoxicity in mouse BV-2 cells assessed as cell viability at 10 uM measured after 24 hrs by MTT assay (reference value: 54.96 +/- 1.12%). It counts as functional. The note with it: read-out: Activity.

Calls of active or inactive are those of the source. No cut-off for these calls is given here.

The term inhibition denotes how much of the control response was suppressed. For orientation: IC50 means the concentration needed to halve the response being measured. Usually logP stands for the decadic logarithm of the partition coefficient of the neutral form, usually between octanol and water.

As to `COc1cc(/C=C/C(=O)OCc2cn(-c3ccc(Oc4ccccc4)cc3)nn2)ccc1O`, the Activity in the series on BV-2 [1] is 105.68%; in the series with BV-2 [2] it was “Non-Toxic”; in series [4] it was “Non-Toxic”; in the series with BV-2 [8], 8.29%; in the series on BV-2 [9], 1.19%. In addition, the viability at 10 µM in the series on SH-SY5Y amounted to 87.2%; with BV-2 [11], 62.9%. In series [3], the inhibition result was “Active”. In series [5], the midpoint of inhibition, the IC50, lay at 14.1 µM. This molecule yielded a logP at 2 h in [6] of 4.92. The outcome in the series on BV-2 [7] was inactive. In [10], the inhibition was > 50%.
